# Measurements: ChEMBL document CHEMBL4261490, “Exploring the links between peptoid antibacterial activity and toxicity” (Medchemcomm, 2017)
# Square brackets hold non-standard residues; d marks the D form. Peptide text beside a SMILES is read from it. Gly(Nα-4-Cl-benzyl) = O=C(O)CNCc1ccc(Cl)cc1; N(4-F-Bzl)Gly = O=C(O)CNCc1ccc(F)cc1; Gly(N-(CH2)6NH2) = NCCCCCCNCC(=O)O; Gly(N-2-aminoethyl) = NCCNCC(=O)O; N(isopentyl)Gly = CC(C)CCNCC(=O)O; Nspe = C[C@H](NCC(=O)O)c1ccccc1; NhArg = N=C(N)NCCCCNCC(=O)O; Nphe = O=C(O)CNCc1ccccc1; Nlys = NCCCCNCC(=O)O
# Columns and labels:
# [1] = Selectivity index, ratio of ED50 for human HaCaT cells to MIC for Staphylococcus epidermidis clinical isolate; type: toxicity; settings: read-out: Selectivity Index
# [2] = Selectivity index, ratio of ED50 for human HepG2 cells to MIC for Staphylococcus epidermidis clinical isolate; type: toxicity; settings: read-out: Selectivity Index
# [3] = Selectivity index, ratio of ED50 for human HepG2 cells to MIC for Staphylococcus aureus 3R7089 strain Oxford/ATCC 9144; type: toxicity; settings: read-out: Selectivity Index
# [4] = Selectivity index, ratio of ED50 for human HaCaT cells to MIC for Staphylococcus aureus 3R7089 strain Oxford/ATCC 9144; type: toxicity; settings: read-out: Selectivity Index
# [5] = Cytotoxicity against human HepG2 cells assessed as reduction in cell viability pretreated for 1 hr followed by DMEM addition measured after 24 hrs by alamar blue assay; type: cell-based; settings: read-out: ED50
# Procedure, shortened: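 HepG2 cells are kept in DMEM high glucose with 10% heat-inactivated FBS and 1% P/S at 37 °C, 5% CO2, and seeded at 2x10^4 cells/well one day ahead. They are exposed to compounds (100 to 3 µM, from 5 mM DMSO stocks) in 50 µL for 1 h. Medium is then added and cells incubated 24 h. alamarBlue is read after 2 h (Ex 560/Em 600). Triplicate on ≥2 occasions; ED50 from dose-response; DMSO negative control.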
# [6] = Cytotoxicity against human HaCaT cells assessed as reduction in cell viability pretreated for 1 hr followed by DMEM addition measured after 24 hrs by alamar blue assay; type: cell-based; settings: read-out: ED50
# Procedure, shortened: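 HaCaT keratinocytes are grown in DMEM high glucose with 10% FBS and 1% P/S and seeded at 2x10^4 cells/well 24 h before treatment. Compound dilution series run 2–100 µM (5 mM DMSO stocks) in 50 µL for 1 h, then medium is added for 24 h at 37 °C, 5% CO2. alamarBlue is read after 1 h (Ex 540/Em 620). Triplicate, ≥2 occasions; ED50 from dose-response; amphotericin B positive control.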
# [7] = Selectivity index, ratio of ED50 for human HepG2 cells to MIC for Escherichia coli K-12 W3110 ATCC 27325; type: toxicity; settings: read-out: Selectivity Index
# [8] = Selectivity index, ratio of ED50 for human HaCaT cells to MIC for Escherichia coli K-12 W3110 ATCC 27325; type: toxicity; settings: read-out: Selectivity Index
# [9] = Selectivity index, ratio of ED50 for human HepG2 cells to MIC for Pseudomonas aeruginosa PAO1 ATCC 15692; type: toxicity; settings: read-out: Selectivity Index
# [10] = Selectivity index, ratio of ED50 for human HaCaT cells to MIC for Pseudomonas aeruginosa PAO1 ATCC 15692; type: toxicity; settings: read-out: Selectivity Index
# Pseudomonas aeruginosa = assay: Antibacterial activity against Pseudomonas aeruginosa PAO1 ATCC 15692 incubated for 16 hrs under shaking condition; type: functional; settings: PAO1 ATCC 15692, 16 h
# Procedure, shortened: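 Broth microdilution (Andrews method) in Iso-sensitest broth. Overnight cultures are adjusted to A650 0.07 (0.5 McFarland) and diluted ten-fold. Compounds come from 5 mM DMSO stocks, 2-fold serially diluted, final 2–100 μM in a 1:1 inoculum:compound mix. Incubation is 37 °C for 16 h with shaking. MIC is the lowest concentration giving complete growth inhibition, read by absorbance; triplicate.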
Compound,selectivity ratio [1],selectivity ratio [2],selectivity ratio [3],selectivity ratio [4],CC50 at 24 h [5],CC50 at 24 h [6],selectivity ratio [7],selectivity ratio [8],selectivity ratio [9],selectivity ratio [10],MIC (Pseudomonas aeruginosa)
C[C@@H](c1ccccc1)N(CC(N)=O)C(=O)CN(Cc1ccc(F)cc1)C(=O)CN(CCCCN)C(=O)CN(C(=O)CN(Cc1ccc(F)cc1)C(=O)CN(CCCCN)C(=O)CN(C(=O)CN(Cc1ccc(F)cc1)C(=O)CN(CCCCN)C(=O)CN(C(=O)CN(Cc1ccc(F)cc1)C(=O)CNCCCCN)[C@@H](C)c1ccccc1)[C@@H](C)c1ccccc1)[C@@H](C)c1ccccc1,10,13,13,10,–,–,–,–,–,–,–
NCCNCC(=O)N(CC(=O)N(CC(=O)N(CCN)CC(=O)N(CC(=O)N(CC(=O)N(CCN)CC(=O)N(CC(=O)N(CC(=O)N(CCN)CC(=O)N(CC(=O)N(CC(N)=O)Cc1ccccc1)Cc1ccccc1)Cc1ccccc1)Cc1ccccc1)Cc1ccccc1)Cc1ccccc1)Cc1ccccc1)Cc1ccccc1 (H-[Gly(N-2-aminoethyl)][Nphe][Nphe][Gly(N-2-aminoethyl)][Nphe][Nphe][Gly(N-2-aminoethyl)][Nphe][Nphe][Gly(N-2-aminoethyl)][Nphe][Nphe]-NH2),17,17,–,–,> 100 µM,> 100 µM,8,8,–,–,–
C[C@@H](c1ccccc1)N(CC(N)=O)C(=O)CN(C(=O)CN(CCCCCCN)C(=O)CN(C(=O)CN(C(=O)CN(CCCCCCN)C(=O)CN(C(=O)CN(C(=O)CN(CCCCCCN)C(=O)CN(C(=O)CN(C(=O)CNCCCCCCN)[C@@H](C)c1ccccc1)[C@@H](C)c1ccccc1)[C@@H](C)c1ccccc1)[C@@H](C)c1ccccc1)[C@@H](C)c1ccccc1)[C@@H](C)c1ccccc1)[C@@H](C)c1ccccc1 (H-[Gly(N-(CH2)6NH2)][Nspe][Nspe][Gly(N-(CH2)6NH2)][Nspe][Nspe][Gly(N-(CH2)6NH2)][Nspe][Nspe][Gly(N-(CH2)6NH2)][Nspe][Nspe]-NH2),12,21,21,12,–,–,–,–,1,0,–
CC(C)CCN(CC(=O)N(CC(N)=O)[C@@H](C)c1ccccc1)C(=O)CN(CCCCNC(=N)N)C(=O)CN(C(=O)CN(CCC(C)C)C(=O)CN(CCCCNC(=N)N)C(=O)CN(C(=O)CN(CCC(C)C)C(=O)CNCCCCNC(=N)N)[C@@H](C)c1ccccc1)[C@@H](C)c1ccccc1 (H-[NhArg][N(isopentyl)Gly][Nspe][NhArg][N(isopentyl)Gly][Nspe][NhArg][N(isopentyl)Gly][Nspe]-NH2),–,–,–,–,–,–,–,–,–,–,> 100 µM
N=C(N)NCCCCNCC(=O)N(CC(=O)N(CC(=O)N(CCCCNC(=N)N)CC(=O)N(CC(=O)N(CC(=O)N(CCCCNC(=N)N)CC(=O)N(CC(=O)N(CC(=O)N(CCCCNC(=N)N)CC(=O)N(CC(=O)N(CC(N)=O)Cc1ccccc1)Cc1ccccc1)Cc1ccccc1)Cc1ccccc1)Cc1ccccc1)Cc1ccccc1)Cc1ccccc1)Cc1ccccc1 (H-[NhArg][Nphe][Nphe][NhArg][Nphe][Nphe][NhArg][Nphe][Nphe][NhArg][Nphe][Nphe]-NH2),50,–,–,–,–,> 100 µM,–,17,–,4,–
C[C@@H](c1ccccc1)N(CC(N)=O)C(=O)CN(C(=O)CN(CCCCN)C(=O)CN(C(=O)CN(C(=O)CN(CCCCN)C(=O)CN(C(=O)CN(C(=O)CN(CCCCNC(=N)N)C(=O)CN(C(=O)CN(C(=O)CNCCCCNC(=N)N)[C@@H](C)c1ccccc1)[C@@H](C)c1ccccc1)[C@@H](C)c1ccccc1)[C@@H](C)c1ccccc1)[C@@H](C)c1ccccc1)[C@@H](C)c1ccccc1)[C@@H](C)c1ccccc1 (H-[NhArg][Nspe][Nspe][NhArg][Nspe][Nspe][Nlys][Nspe][Nspe][Nlys][Nspe][Nspe]-NH2),–,–,–,1,–,–,–,1,–,1,–
C[C@@H](c1ccccc1)N(CC(N)=O)C(=O)CN(C(=O)CN(CCCCN)C(=O)CN(C(=O)CN(C(=O)CN(CCCCNC(=N)N)C(=O)CN(C(=O)CN(C(=O)CN(CCCCN)C(=O)CN(C(=O)CN(C(=O)CNCCCCNC(=N)N)[C@@H](C)c1ccccc1)[C@@H](C)c1ccccc1)[C@@H](C)c1ccccc1)[C@@H](C)c1ccccc1)[C@@H](C)c1ccccc1)[C@@H](C)c1ccccc1)[C@@H](C)c1ccccc1 (H-[NhArg][Nspe][Nspe][Nlys][Nspe][Nspe][NhArg][Nspe][Nspe][Nlys][Nspe][Nspe]-NH2),–,–,–,2,–,–,2,2,–,–,–
NCCCCNCC(=O)N(CC(=O)N(CC(=O)N(CCCCN)CC(=O)N(CC(=O)N(CC(=O)N(CCCCN)CC(=O)N(CC(=O)N(CC(N)=O)Cc1ccc(Cl)cc1)Cc1ccc(Cl)cc1)Cc1ccc(Cl)cc1)Cc1ccc(Cl)cc1)Cc1ccc(Cl)cc1)Cc1ccc(Cl)cc1 (H-[Nlys][Gly(Nα-4-Cl-benzyl)][Gly(Nα-4-Cl-benzyl)][Nlys][Gly(Nα-4-Cl-benzyl)][Gly(Nα-4-Cl-benzyl)][Nlys][Gly(Nα-4-Cl-benzyl)][Gly(Nα-4-Cl-benzyl)]-NH2),11,12,8,7,–,–,–,–,1,1,–
NCCCCNCC(=O)N(CC(=O)N(CC(=O)N(CCCCN)CC(=O)N(CC(=O)N(CC(=O)N(CCCCN)CC(=O)N(CC(=O)N(CC(N)=O)Cc1ccc(F)cc1)Cc1ccc(F)cc1)Cc1ccc(F)cc1)Cc1ccc(F)cc1)Cc1ccc(F)cc1)Cc1ccc(F)cc1 (H-[Nlys][N(4-F-Bzl)Gly][N(4-F-Bzl)Gly][Nlys][N(4-F-Bzl)Gly][N(4-F-Bzl)Gly][Nlys][N(4-F-Bzl)Gly][N(4-F-Bzl)Gly]-NH2),33,15,15,33,–,> 100 µM,3,6,–,–,–
NCCCCNCC(=O)N(CC(=O)N(CC(=O)N(CCCCN)CC(=O)N(CC(=O)N(CC(=O)N(CCCCN)CC(=O)N(CC(=O)N(CC(=O)N(CCCCN)CC(=O)N(CC(=O)N(CC(N)=O)Cc1ccc(F)cc1)Cc1ccc(F)cc1)Cc1ccc(F)cc1)Cc1ccc(F)cc1)Cc1ccc(F)cc1)Cc1ccc(F)cc1)Cc1ccc(F)cc1)Cc1ccc(F)cc1 (H-[Nlys][N(4-F-Bzl)Gly][N(4-F-Bzl)Gly][Nlys][N(4-F-Bzl)Gly][N(4-F-Bzl)Gly][Nlys][N(4-F-Bzl)Gly][N(4-F-Bzl)Gly][Nlys][N(4-F-Bzl)Gly][N(4-F-Bzl)Gly]-NH2),46,30,15,23,–,–,2,4,–,–,–
NCCCCNCC(=O)N(CC(=O)N(CC(=O)N(CCCCN)CC(=O)N(CC(=O)N(CC(=O)N(CCCCN)CC(=O)N(CC(=O)N(CC(=O)N(CCCCN)CC(=O)N(CC(=O)N(CC(N)=O)Cc1ccccc1)Cc1ccccc1)Cc1ccccc1)Cc1ccccc1)Cc1ccccc1)Cc1ccccc1)Cc1ccccc1)Cc1ccccc1 (H-[Nlys][Nphe][Nphe][Nlys][Nphe][Nphe][Nlys][Nphe][Nphe][Nlys][Nphe][Nphe]-NH2),18,50,33,12,> 100 µM,–,8,3,–,–,–
C[C@@H](c1ccccc1)N(CC(N)=O)C(=O)CN(C(=O)CN(CCCCN)C(=O)CN(C(=O)CN(C(=O)CN(CCCCN)C(=O)CN(C(=O)CN(C(=O)CN(CCCCNC(=N)N)C(=O)CN(C(=O)CN(C(=O)CNCCCCN)[C@@H](C)c1ccccc1)[C@@H](C)c1ccccc1)[C@@H](C)c1ccccc1)[C@@H](C)c1ccccc1)[C@@H](C)c1ccccc1)[C@@H](C)c1ccccc1)[C@@H](C)c1ccccc1 (H-[Nlys][Nspe][Nspe][NhArg][Nspe][Nspe][Nlys][Nspe][Nspe][Nlys][Nspe][Nspe]-NH2),–,–,–,2,–,–,2,2,–,2,–
C[C@@H](c1ccccc1)N(CC(N)=O)C(=O)CN(C(=O)CN(CCCCNC(=N)N)C(=O)CN(C(=O)CN(C(=O)CN(CCCCNC(=N)N)C(=O)CN(C(=O)CN(C(=O)CN(CCCCN)C(=O)CN(C(=O)CN(C(=O)CNCCCCN)[C@@H](C)c1ccccc1)[C@@H](C)c1ccccc1)[C@@H](C)c1ccccc1)[C@@H](C)c1ccccc1)[C@@H](C)c1ccccc1)[C@@H](C)c1ccccc1)[C@@H](C)c1ccccc1 (H-[Nlys][Nspe][Nspe][Nlys][Nspe][Nspe][NhArg][Nspe][Nspe][NhArg][Nspe][Nspe]-NH2),–,–,–,6,–,> 100 µM,–,6,–,3,–
